# Assay results from ChEMBL document CHEMBL2424615, “Design, synthesis, and characterization of novel tetrahydropyran-based bacterial topoisomerase inhibitors with potent anti-gram-positive activity” (J Med Chem, 2013).
# How the values were obtained:
# [1] = Inhibition of wild type Escherichia coli ATCC 25922 DNA gyrase subunit 2GyrA/2GyrB assessed as pBR322 supercoiling after 1 hr
# Streptococcus pneumoniae [2] = test: Antibacterial activity against wild type Streptococcus pneumoniae ATCC 49619 assessed as growth inhibition by broth microdilution method; assay type: functional
# Topoisomerase IV = Topoisomerase IV (Staphylococcus aureus, UniProt P0C1S7+P0C1U9); test: Inhibition of wild type Staphylococcus aureus ATCC 29213 topoisomerase-4 subunit 2GrlA/2GrlB assessed as pBR322 relaxation after 1 hr; assay type: protein-complex assay
# Escherichia coli = test: Antibacterial activity against wild type Escherichia coli ATCC 25922 assessed as growth inhibition by broth microdilution method; assay type: functional
# Staphylococcus aureus [3] = test: Antibacterial activity against NXL-101-resistant Staphylococcus aureus A-234 harboring DNA gyrase subunit A D83N mutant assessed as growth inhibition by broth microdilution method; assay type: functional
# hERG (KCNH2) = hERG (KCNH2) (Homo sapiens, UniProt Q12809); test: Inhibition of human ERG expressed in CHO cells at 10 uM after 3 mins by patch clamp assay relative to control; assay type: cell-based; conditions: CHO cells that express human ERG
# [4] = Inhibition of wild type Escherichia coli ATCC 25922 DNA topoisomerase-4 subunit 2ParC/2ParE assessed as pBR322 relaxation after 1 hr
# Pseudomonas aeruginosa = test: Antibacterial activity against wild type Pseudomonas aeruginosa ATCC 27853 assessed as growth inhibition by broth microdilution method; assay type: functional
# Staphylococcus aureus [5] = test: Spontaneous resistance frequency for Staphylococcus aureus ATCC 25923 at 4 times MIC to 16 times MIC after 48 hrs relative to NXL-101; assay type: functional
# Procedure, shortened: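 Incubated 48 h at 37 °C. Frequency calculated as resistant colonies divided by viable bacteria plated, with the viable count taken on drug-free agar.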
# DNA gyrase = DNA gyrase (Staphylococcus aureus, UniProt P0A0K8+P20831); test: Inhibition of wild type Staphylococcus aureus DNA gyrase subunit 2GyrA/2GyrB assessed as pBR322 supercoiling after 1 hr; assay type: protein-complex assay
# Staphylococcus aureus [6] = test: Antibacterial activity against wild type Staphylococcus aureus ATCC 29213 assessed as growth inhibition by broth microdilution method; assay type: functional
# [7] = AUC in Wistar rat at 1 mg/kg, iv administered as bolus dose; assay type: ADME, organism-based; design: dose 1 mg/kg, route intravenous; conditions: plasma
# Procedure, shortened: (§1)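 Male Wistar rats (n = 3) dosed by iv bolus (0.5 or 1 mg/kg) or orally (1 or 10 mg/kg); iv vehicles included pH 4.5 aqueous solution, 5% DMSO in water, or 10% PG/10% PEG400 in water pH 7; oral as pH 5.6 aqueous suspension or microsuspension in 7.5% modified gelatin. Blood sampled by preimplanted catheter over 24 h; plasma by LC-MS/MS, LOQ 1.5 ng/mL.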
# [8] = Oral bioavailability in Wistar rat at 10 mg/kg; assay type: ADME, organism-based; conditions: in vivo; procedure, shortened: as §1
# [9] = Intrinsic clearance in rat liver microsomes at 1 uM; assay type: ADME, Microsome; conditions: read-out: CLH
# [10] = Intrinsic clearance in human liver microsomes at 1 uM; assay type: ADME, Microsome; conditions: read-out: CLH
# [11] = Volume of distribution at steady state in Wistar rat at 1 mg/kg, iv administered as bolus dose and 10 mg/kg, po; assay type: ADME, organism-based; conditions: in vivo, read-out: Vdss; procedure, shortened: as §1
# Rattus norvegicus [12] = test: Unbound clearance in Wistar rat at 1 mg/kg, iv administered as bolus dose and 10 mg/kg, po; assay type: ADME, organism-based; conditions: in vivo; procedure, shortened: as §1
# [13] = AUC in Wistar rat at 10 mg/kg, po; assay type: ADME, organism-based; design: dose 10 mg/kg, route oral; conditions: plasma; procedure, shortened: as §1
# [14] = Fraction unbound in Wistar rat plasma at 1 mg/kg, iv administered as bolus dose and 10 mg/kg, po; assay type: ADME, organism-based
# [15] = Half life in Wistar rat at 1 mg/kg, iv administered as bolus dose and 10 mg/kg, po; assay type: ADME, organism-based; conditions: in vivo; procedure, shortened: as §1
# [16] = Clearance in Wistar rat at 1 mg/kg, iv administered as bolus dose; assay type: ADME, organism-based; design: dose 1 mg/kg, route intravenous; conditions: in vivo; procedure, shortened: as §1
# [17] = Intrinsic clearance in mouse liver microsomes at 1 uM; assay type: ADME, Microsome; conditions: read-out: CLH
# [18] = Fraction unbound in Wistar rat plasma at 0.5 mg/kg, iv and 1 mg/kg, po; assay type: ADME, organism-based
# [19] = Clearance in Wistar rat at 0.5 mg/kg, iv; assay type: ADME, organism-based; design: dose 0.5 mg/kg, route intravenous; conditions: in vivo; procedure, shortened: as §1
# Streptococcus pneumoniae [20] = test: Antibacterial activity against Streptococcus pneumoniae clinical isolate assessed as growth inhibition by broth microdilution method; assay type: functional
# [21] = system: Staphylococcus epidermidis; test: Antibacterial activity against Staphylococcus epidermidis clinical isolate assessed as growth inhibition by broth microdilution method; assay type: functional
# Enterococcus faecium = test: Antibacterial activity against vancomycin-resistant Enterococcus faecium clinical isolate assessed as growth inhibition by broth microdilution method; assay type: functional
# Staphylococcus aureus [22] = test: Antistaphylococcal activity against Staphylococcus aureus DSM 11823 in neutropenic NMRI mouse thigh infection model assessed as reduction of log10cfu in thigh at 40 mg/kg, sc measured after 6 hrs; assay type: functional; conditions: route subcutaneous
# Procedure, shortened: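 Mice made neutropenic with ip cyclophosphamide, 150 mg/kg on day -4 and 100 mg/kg on day -1. Log-phase S. aureus (A580 0.3-0.9), 0.05 ml inoculum given im into both thighs 2 h before sc dosing in 5% mannitol in water at 10 ml/kg. Thighs homogenized, serially diluted and plated for CFU 6 h post infection.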
# [23] = AUC in Wistar rat at 0.5 mg/kg, iv; assay type: ADME, organism-based; design: dose 0.5 mg/kg, route intravenous; conditions: plasma; procedure, shortened: as §1
# Enterococcus faecalis = test: Antibacterial activity against Enterococcus faecalis clinical isolate assessed as growth inhibition by broth microdilution method; assay type: functional
# Staphylococcus aureus [24] = test: Antibacterial activity against methicillin-resistant Staphylococcus aureus clinical isolate assessed as growth inhibition by broth microdilution method; assay type: functional
# [25] = Oral bioavailability in Wistar rat at 1 mg/kg; assay type: ADME, organism-based; conditions: in vivo; procedure, shortened: as §1
# Staphylococcus aureus [26] = test: Antibacterial activity against fluoroquinolone-resistant Staphylococcus aureus clinical isolate assessed as growth inhibition by broth microdilution method; assay type: functional
# [27] = AUC in Wistar rat at 1 mg/kg, po; assay type: ADME, organism-based; design: dose 1 mg/kg, route oral; conditions: plasma; procedure, shortened: as §1
# Streptococcus pyogenes = test: Antibacterial activity against Streptococcus pyogenes clinical isolate assessed as growth inhibition by broth microdilution method; assay type: functional
# [28] = Half life in Wistar rat at 0.5 mg/kg, iv and 1 mg/kg, po; assay type: ADME, organism-based; conditions: in vivo; procedure, shortened: as §1
# Rattus norvegicus [29] = test: Unbound clearance in Wistar rat at 0.5 mg/kg, iv and 1 mg/kg, po; assay type: ADME, organism-based; conditions: in vivo; procedure, shortened: as §1
# [30] = Volume of distribution at steady state in Wistar rat at 0.5 mg/kg, iv and 1 mg/kg, po; assay type: ADME, organism-based; conditions: in vivo, read-out: Vdss; procedure, shortened: as §1
# Streptococcus agalactiae = test: Antibacterial activity against Streptococcus agalactiae clinical isolate assessed as growth inhibition by broth microdilution method; assay type: functional
# Moraxella catarrhalis = test: Antibacterial activity against Moraxella catarrhalis clinical isolate assessed as growth inhibition by broth microdilution method; assay type: functional
# Staphylococcus aureus [31] = test: Antistaphylococcal activity against Staphylococcus aureus DSM 11823 assessed as growth inhibition by broth microdilution method; assay type: functional
# Haemophilus influenzae = test: Antibacterial activity against Haemophilus influenzae clinical isolate assessed as growth inhibition by broth microdilution method; assay type: functional
smiles,measurement,setting,value
COc1ccc2ncc(F)c([C@@H](O)[C@H](O)[C@@H]3CC[C@@H](NCc4ccc5c(n4)NC(=O)CS5)CO3)c2n1,IC50,[1],500 nM
same,MIC,Streptococcus pneumoniae [2],0.06 µg/mL
same,IC50,Topoisomerase IV,500 nM
same,MIC,Escherichia coli,1 µg/mL
same,MIC,Staphylococcus aureus [3],0.25 µg/mL
same,"inhibition at 0.05 h, 10 µM",hERG (KCNH2),54%
same,IC50,[4],30 nM
same,MIC,Pseudomonas aeruginosa,> 8 µg/mL
same,fold change (FC),Staphylococcus aureus [5],10
same,IC50,DNA gyrase,30 nM
same,MIC,Staphylococcus aureus [6],0.03 µg/mL
COc1cnc2cccc([C@@H](O)[C@H](O)[C@@H]3CC[C@@H](NCc4ccc5c(n4)NC(=O)CS5)CO3)c2n1,AUC,[7],313 ng·h/mL
same,IC50,[1],500 nM
same,MIC,Streptococcus pneumoniae [2],0.06 µg/mL
same,IC50,Topoisomerase IV,2000 nM
same,MIC,Escherichia coli,2 µg/mL
same,bioavailability,[8],26%
same,microsomal CLint at 1 µM,[9],92 µL/min/mg
same,microsomal CLint at 1 µM,[10],45 µL/min/mg
same,MIC,Staphylococcus aureus [3],0.5 µg/mL
same,Vd,[11],18 L/kg
same,"inhibition at 0.05 h, 10 µM",hERG (KCNH2),55%
same,CL free,Rattus norvegicus [12],294 mL/min/kg
same,IC50,[4],125 nM
same,AUC,[13],817 ng·h/mL
same,fraction unbound,[14],0.18
same,half-life,[15],5.9 h
same,MIC,Pseudomonas aeruginosa,> 8 µg/mL
same,IC50,DNA gyrase,30 nM
same,clearance,[16],53 mL/min/kg
same,MIC,Staphylococcus aureus [6],0.03 µg/mL
same,microsomal CLint at 1 µM,[17],39 µL/min/mg
COc1ccc2ncc(F)c([C@@H](O)[C@H](O)[C@@H]3CC[C@@H](NCc4cc5c(cn4)OCCS5)CO3)c2n1,IC50,[1],8000 nM
same,fraction unbound,[18],0.017
same,MIC,Streptococcus pneumoniae [2],≤ 0.015 µg/mL
same,clearance,[19],8.7 mL/min/kg
same,IC50,Topoisomerase IV,8000 nM
same,MIC50,Streptococcus pneumoniae [20],0.06 µg/mL
same,MIC90,Streptococcus pneumoniae [20],0.125 µg/mL
same,MIC50,[21],0.06 µg/mL
same,MIC90,[21],0.25 µg/mL
same,MIC,Escherichia coli,8 µg/mL
same,microsomal CLint at 1 µM,[9],344 µL/min/mg
same,microsomal CLint at 1 µM,[10],30 µL/min/mg
same,MIC,Staphylococcus aureus [3],2 µg/mL
same,MIC50,Enterococcus faecium,0.25 µg/mL
same,MIC90,Enterococcus faecium,1 µg/mL
same,"inhibition at 0.05 h, 10 µM",hERG (KCNH2),19%
same,log10cfu,Staphylococcus aureus [22],1
same,AUC,[23],959 ng·h/mL
same,IC50,[4],125 nM
same,MIC50,Enterococcus faecalis,0.5 µg/mL
same,MIC90,Enterococcus faecalis,0.5 µg/mL
same,MIC50,Staphylococcus aureus [24],≤ 0.015 µg/mL
same,MIC90,Staphylococcus aureus [24],0.03 µg/mL
same,bioavailability,[25],41%
same,MIC50,Staphylococcus aureus [26],≤ 0.015 µg/mL
same,MIC90,Staphylococcus aureus [26],0.03 µg/mL
same,AUC,[27],776 ng·h/mL
same,MIC50,Streptococcus pyogenes,0.03 µg/mL
same,MIC90,Streptococcus pyogenes,0.06 µg/mL
same,half-life,[28],3 h
same,CL free,Rattus norvegicus [29],512 mL/min/kg
same,Vd,[30],1 L/kg
same,MIC,Pseudomonas aeruginosa,> 8 µg/mL
same,MIC50,Streptococcus agalactiae,0.25 µg/mL
same,MIC90,Streptococcus agalactiae,0.5 µg/mL
same,fold change (FC),Staphylococcus aureus [5],10
same,MIC50,Moraxella catarrhalis,0.03 µg/mL
same,MIC90,Moraxella catarrhalis,0.125 µg/mL
same,IC50,DNA gyrase,30 nM
same,MIC,Staphylococcus aureus [6],≤ 0.015 µg/mL
same,microsomal CLint at 1 µM,[17],291 µL/min/mg
same,MIC,Staphylococcus aureus [31],0.06 µg/mL
same,MIC50,Haemophilus influenzae,0.5 µg/mL
same,MIC90,Haemophilus influenzae,4 µg/mL
COc1ccc2nccc(CC[C@@H]3CC[C@@H](NCc4ccc5c(n4)NC(=O)CS5)CO3)c2n1,AUC,[7],463 ng·h/mL
same,IC50,[1],120 nM
same,MIC,Streptococcus pneumoniae [2],0.06 µg/mL
same,IC50,Topoisomerase IV,500 nM
same,MIC,Escherichia coli,1 µg/mL
same,bioavailability,[8],29%
same,microsomal CLint at 1 µM,[9],> 1250 µL/min/mg
same,microsomal CLint at 1 µM,[10],347 µL/min/mg
same,MIC,Staphylococcus aureus [3],1 µg/mL
same,Vd,[11],3.2 L/kg
same,AUC,[13],1320 ng·h/mL
same,half-life,[15],1.2 h
same,MIC,Pseudomonas aeruginosa,> 8 µg/mL
same,IC50,DNA gyrase,30 nM
same,clearance,[16],36 mL/min/kg
same,MIC,Staphylococcus aureus [6],0.03 µg/mL
same,microsomal CLint at 1 µM,[17],954 µL/min/mg
